Measured values of several laboratories.
Lines come from different studies, so protocols differ.
Cell line: NCI-H1299
Effect on: cell growth or viability

Structure (SMILES)	assay	conditions	IC50
O=c1[nH]cc(S(=O)(=O)Nc2cccc(-c3nnc(-c4cccc(Cl)c4)o3)c2)c(=O)[nH]1	MTT	24 h	27.6 µM
C/C(=N\O)c1ccc(-c2ccc(O)c(C)c2)c(Cl)c1O	MTT	48 h	30.3 µM
COc1cc2c(Nc3ccc(NC(=O)c4ccccc4)cc3)ncnc2cc1OCCCN1CCOCC1	MTS	48 h	1.1 µM
CC(C)C[C@H](NC(=O)[C@H](Cc1ccccc1)NC(=O)c1cnccn1)B(O)O	ATP luminescence	–	0.0099 µM
OCc1cn(Cc2ccc(Cl)cc2)c2ccccc12	SRB	72 h	≥ 13 µM
COc1ccccc1/C=C/CNCC(O)COc1cccc2ncccc12 (centres unmarked)	CCK-8	72 h	36.6 µM
OCc1cn(Cc2cccc(Cl)c2)c2ccccc12	SRB	72 h	≥ 13 µM
COc1ccccc1/C=C/CNCC(O)COc1ccc2ncccc2c1 (centres unmarked)	CCK-8	72 h	> 100 µM
C/C(=N\O)c1ccc(-c2ccc(O)c(Cl)c2)c(Cl)c1O	MTT	48 h	45.8 µM
COc1ccccc1/C=C/CNCC(O)COc1cccc2c1[nH]c1ccccc12 (centres unmarked)	CCK-8	72 h	16.3 µM
COc1cc(Nc2nccc(-c3cnn4nc(OC)ccc34)n2)cc(C(F)(F)F)c1	ATP luminescence	–	0.26 µM
